The results in this text go back to publication PMC10925177 (bioRxiv, 2024).

Experiment [1] concerns the target T1, G9a (Homo sapiens, UniProt Q96KQ7).
T1 sequence (Q96KQ7 1-1210): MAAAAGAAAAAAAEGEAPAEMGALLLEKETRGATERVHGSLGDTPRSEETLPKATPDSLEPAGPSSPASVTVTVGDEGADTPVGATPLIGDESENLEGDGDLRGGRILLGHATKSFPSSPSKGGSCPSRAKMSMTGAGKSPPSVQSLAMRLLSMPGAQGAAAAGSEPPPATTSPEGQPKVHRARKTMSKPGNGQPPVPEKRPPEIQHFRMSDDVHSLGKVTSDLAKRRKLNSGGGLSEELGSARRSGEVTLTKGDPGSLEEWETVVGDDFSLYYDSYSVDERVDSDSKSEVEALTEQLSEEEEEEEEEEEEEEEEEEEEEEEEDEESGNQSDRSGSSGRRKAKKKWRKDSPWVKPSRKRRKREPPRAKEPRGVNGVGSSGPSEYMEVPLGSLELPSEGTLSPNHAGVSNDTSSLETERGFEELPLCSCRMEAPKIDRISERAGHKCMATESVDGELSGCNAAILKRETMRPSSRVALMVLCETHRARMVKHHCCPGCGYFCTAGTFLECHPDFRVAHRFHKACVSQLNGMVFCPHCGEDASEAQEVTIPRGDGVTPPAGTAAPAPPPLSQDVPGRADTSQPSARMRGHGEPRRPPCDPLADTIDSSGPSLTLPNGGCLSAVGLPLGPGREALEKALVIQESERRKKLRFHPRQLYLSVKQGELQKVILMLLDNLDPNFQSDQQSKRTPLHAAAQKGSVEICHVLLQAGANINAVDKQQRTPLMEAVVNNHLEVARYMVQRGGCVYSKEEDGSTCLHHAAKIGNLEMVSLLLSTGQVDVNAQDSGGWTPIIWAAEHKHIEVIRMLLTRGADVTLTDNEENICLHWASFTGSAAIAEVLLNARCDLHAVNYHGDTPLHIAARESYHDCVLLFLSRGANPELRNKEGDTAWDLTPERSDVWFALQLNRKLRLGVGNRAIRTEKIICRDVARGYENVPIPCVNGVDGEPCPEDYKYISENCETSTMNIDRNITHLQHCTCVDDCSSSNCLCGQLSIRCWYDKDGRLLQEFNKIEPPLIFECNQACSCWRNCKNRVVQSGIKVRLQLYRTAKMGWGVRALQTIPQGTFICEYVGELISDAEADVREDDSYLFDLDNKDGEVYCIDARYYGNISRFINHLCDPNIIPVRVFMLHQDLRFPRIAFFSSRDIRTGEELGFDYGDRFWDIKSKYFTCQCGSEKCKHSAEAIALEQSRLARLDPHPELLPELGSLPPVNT
Description: Western blot of G9a protein levels in cancer cells. Particulars: 24 h, WB. Format: cell-based. A digest of the protocol: (§1)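 Cells (22Rv1, K562, H1299) were treated for 24 h at the indicated concentrations; 22Rv1 time courses were run at 3 μM. Cells were lysed in RIPA with protease inhibitors, and 10–30 μg of protein was resolved by SDS-PAGE and transferred to PVDF. Blots were probed overnight at 4 °C, with vinculin/β-actin as loading controls. Band intensity was normalised to DMSO, with n = 2 independent experiments (mean ± SD).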

The target in experiment [2] is T2, GLP (Homo sapiens, UniProt Q9H9B1).
T2 sequence (Q9H9B1 1-1298): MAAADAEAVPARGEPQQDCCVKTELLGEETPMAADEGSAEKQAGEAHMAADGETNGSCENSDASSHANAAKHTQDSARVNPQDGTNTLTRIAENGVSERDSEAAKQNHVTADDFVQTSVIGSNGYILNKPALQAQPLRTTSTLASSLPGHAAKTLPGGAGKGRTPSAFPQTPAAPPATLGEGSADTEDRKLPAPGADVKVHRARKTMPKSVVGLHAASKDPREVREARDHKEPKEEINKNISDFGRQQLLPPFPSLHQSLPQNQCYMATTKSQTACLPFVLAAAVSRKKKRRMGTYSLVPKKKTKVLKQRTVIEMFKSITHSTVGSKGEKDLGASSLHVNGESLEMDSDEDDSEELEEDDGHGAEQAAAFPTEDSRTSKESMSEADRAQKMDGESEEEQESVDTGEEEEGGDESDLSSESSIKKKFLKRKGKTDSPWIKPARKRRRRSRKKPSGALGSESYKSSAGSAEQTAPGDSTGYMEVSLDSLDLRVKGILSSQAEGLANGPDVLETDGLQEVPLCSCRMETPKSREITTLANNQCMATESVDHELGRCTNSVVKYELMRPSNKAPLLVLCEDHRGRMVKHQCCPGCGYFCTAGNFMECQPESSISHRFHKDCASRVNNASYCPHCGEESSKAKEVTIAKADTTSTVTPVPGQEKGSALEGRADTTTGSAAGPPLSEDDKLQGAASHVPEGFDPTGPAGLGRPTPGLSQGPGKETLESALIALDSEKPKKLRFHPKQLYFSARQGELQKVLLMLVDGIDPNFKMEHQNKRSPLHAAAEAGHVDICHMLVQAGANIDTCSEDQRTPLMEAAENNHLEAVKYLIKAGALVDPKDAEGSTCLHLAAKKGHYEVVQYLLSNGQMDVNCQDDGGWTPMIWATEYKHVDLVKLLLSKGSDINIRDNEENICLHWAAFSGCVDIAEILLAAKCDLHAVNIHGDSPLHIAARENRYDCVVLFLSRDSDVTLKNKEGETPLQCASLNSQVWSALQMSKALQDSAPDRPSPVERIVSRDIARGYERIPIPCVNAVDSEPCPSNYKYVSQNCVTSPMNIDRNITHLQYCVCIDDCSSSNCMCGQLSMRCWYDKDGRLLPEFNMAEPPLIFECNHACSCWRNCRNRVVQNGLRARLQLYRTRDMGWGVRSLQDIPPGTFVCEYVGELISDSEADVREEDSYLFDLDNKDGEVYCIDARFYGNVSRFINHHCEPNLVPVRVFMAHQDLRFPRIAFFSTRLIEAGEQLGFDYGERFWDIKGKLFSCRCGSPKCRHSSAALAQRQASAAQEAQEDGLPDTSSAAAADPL
Description: Western blot of GLP protein levels in cancer cells. Format: cell-based. The settings on record: 24 h, WB. A digest of the protocol: as §1
(In western blotting, separated proteins are transferred to a membrane and probed.)

Experiment [3] deals with T2, GLP. Nature of the experiment: GLP radioactive methyltransferase assay. Format: biochemical. Particulars: indicated concentrations, duplicate (Figure 4C). A digest of the protocol: (§2)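 Enzyme activity was measured with a radioisotope-based MT HotSpot methyltransferase assay run by a contract laboratory. Test compounds were run at the indicated concentrations, in duplicate. Data are mean ± SD of the two duplicate experiments.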

Experiment [4] deals with T1, G9a. Nature of the experiment: G9a radioactive methyltransferase assay. It counts as biochemical. Particulars: indicated concentrations, duplicate (Figure 4B). An outline of the steps:
as §2

Experiment [5] concerns G9a mRNA. Nature of the experiment: RT-qPCR of G9a mRNA in H1299 cells. Format: cell-based. Particulars: 3 μM, 24 h, normalized to DMSO. A digest of the protocol:
(§3)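 H1299 cells were treated with DMSO or test compound at 3 μM for 24 h. Total RNA was extracted and reverse-transcribed to cDNA. qPCR used gene-specific primers for G9a and GLP, and a GAPDH primer set was included.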

The subject of experiment [6] is K562 cells. Nature of the experiment: Cell viability assay. Particulars: 7 days treatment, WST-8 (CCK-8). It counts as cell-based. A digest of the protocol:
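K562 cells were grown at 37 °C in 5% CO2 and exposed to serial dilutions of the test compound for 7 days. Viability was read with CCK-8 (WST-8) as absorbance at 450 nm, with 690 nm as reference. IC50 came from curve fitting. Values are mean ± SD from four independent biological experiments.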

In experiment [7] the test system is GLP mRNA. Description: RT-qPCR of GLP mRNA in H1299 cells. It counts as cell-based. Particulars: 3 μM, 24 h, normalized to DMSO. A digest of the protocol: as §3
(Real-time PCR tracks product formation cycle by cycle.)

For the molecule `COc1cc2c(NC3CCN(CCCC(=O)NCCC(=O)N[C@H](C(=O)N4C[C@H](O)C[C@H]4C(=O)NCc4ccc(-c5scnc5C)cc4)C(C)(C)C)CC3)nc(N3CCC(F)(F)CC3)nc2cc1OCCCN1CCCC1` [Compound 1, (2S,4R)-1-((S)-2-(3-(4-(4-((2-(4,4-difluoropiperidin-1-yl)-6-methoxy-7-(3-(pyrrolidin-1-yl)propoxy)quinazolin-4-yl)amino)piperidin-1-yl)butanamido)propanamido)-3,3-dimethylbutanoyl)-4-hydroxy-N-(4-(4-methylthiazol-5-yl)benzyl)pyrrolidine-2-carboxamide], in experiment [1] (22Rv1 cells, 0.3 or 3 μM), the “G9a degradation, in words” value was “moderate”. The “GLP degradation, in words” value in experiment [2] (22Rv1 cells, 0.3 or 3 μM) is “moderate”.

In the case of `COc1cc2c(NC3CCN(CCCC(=O)NCCOCCC(=O)N[C@H](C(=O)N4C[C@H](O)C[C@H]4C(=O)NCc4ccc(-c5scnc5C)cc4)C(C)(C)C)CC3)nc(N3CCC(F)(F)CC3)nc2cc1OCCCN1CCCC1` [Compound 11, (2S,4R)-1-((S)-2-(3-(2-(4-(4-((2-(4,4-difluoropiperidin-1-yl)-6-methoxy-7-(3-(pyrrolidin-1-yl)propoxy)quinazolin-4-yl)amino)piperidin-1-yl)butanamido)ethoxy)propanamido)-3,3-dimethylbutanoyl)-4-hydroxy-N-(4-(4-methylthiazol-5-yl)benzyl)pyrrolidine-2-carboxamide], the “G9a degradation, in words” value in experiment [1] (22Rv1 cells, 0.3 or 3 μM) is recorded as “did not degrade”.

For `COc1cc2c(NC3CCN(CCCC(=O)NCCOCCOCCC(=O)N[C@H](C(=O)N4C[C@H](O)C[C@H]4C(=O)NCc4ccc(-c5scnc5C)cc4)C(C)(C)C)CC3)nc(N3CCC(F)(F)CC3)nc2cc1OCCCN1CCCC1` [Compound 12, (2S,4R)-1-((S)-2-(tert-butyl)-17-(4-((2-(4,4-difluoropiperidin-1-yl)-6-methoxy-7-(3-(pyrrolidin-1-yl)propoxy)quinazolin-4-yl)amino)piperidin-1-yl)-4,14-dioxo-7,10-dioxa-3,13-diazaheptadecanoyl)-4-hydroxy-N-(4-(4-methylthiazol-5-yl)benzyl)pyrrolidine-2-carboxamide], in experiment [1] (22Rv1 cells, 0.3 or 3 μM), the “G9a degradation, in words” value is on record as “little or no degradation”. Also, the “GLP degradation, in words” value in experiment [2] (22Rv1 cells, 0.3 or 3 μM) is on record as “little or no degradation”.

In the case of `COc1cc2c(NC3CCN(CCCC(=O)NCCOCCOCCOCCC(=O)N[C@H](C(=O)N4C[C@H](O)C[C@H]4C(=O)NCc4ccc(-c5scnc5C)cc4)C(C)(C)C)CC3)nc(N3CCC(F)(F)CC3)nc2cc1OCCCN1CCCC1` [Compound 13, (2S,4R)-1-((S)-2-(tert-butyl)-20-(4-((2-(4,4-difluoropiperidin-1-yl)-6-methoxy-7-(3-(pyrrolidin-1-yl)propoxy)quinazolin-4-yl)amino)piperidin-1-yl)-4,17-dioxo-7,10,13-trioxa-3,16-diazaicosanoyl)-4-hydroxy-N-(4-(4-methylthiazol-5-yl)benzyl)pyrrolidine-2-carboxamide], in experiment [1] (22Rv1 cells, 0.3 or 3 μM), the “G9a degradation, in words” value is recorded as “little or no degradation”. Besides, the “GLP degradation, in words” value in experiment [2] (22Rv1 cells, 0.3 or 3 μM) is “little or no degradation”.

Regarding `COc1cc2c(NC3CCN(CCCC(=O)NCCCCCCCCCCCC(=O)N[C@H](C(=O)N4C[C@@H](O)C[C@@H]4C(=O)NCc4ccc(-c5scnc5C)cc4)C(C)(C)C)CC3)nc(N3CCC(F)(F)CC3)nc2cc1OCCCN1CCCC1` [Compound 14, (2R,4S)-1-((S)-2-(12-(4-(4-((2-(4,4-difluoropiperidin-1-yl)-6-methoxy-7-(3-(pyrrolidin-1-yl)propoxy)quinazolin-4-yl)amino)piperidin-1-yl)butanamido)dodecanamido)-3,3-dimethylbutanoyl)-4-hydroxy-N-(4-(4-methylthiazol-5-yl)benzyl)pyrrolidine-2-carboxamide], the “inhibition of GLP enzymatic activity” value in experiment [3] is “similarly inhibited”. Besides, the “inhibition of G9a enzymatic activity” value in experiment [4] is listed as “similarly inhibited”.

Consider `COc1cc2c(NC3CCN(C(C)C)CC3)nc(N3CCC(F)(F)CC3)nc2cc1OCCCN1CCCC1` [UNC0642, reference compound], for which the “G9a degradation, in words” value in experiment [1] (K562 cells, 3 μM) is “did not degrade”. Moreover, in experiment [3], the “inhibition of GLP enzymatic activity” value is “similarly inhibited”. Besides, in experiment [5], the “mRNA levels of G9a” value is on record as “did not significantly alter”. Also, in experiment [4], the “inhibition of G9a enzymatic activity” value is given as “similarly inhibited”. In addition, in experiment [6], the “GI50 of cell growth inhibition (IC50 in the figure)” value is recorded as “unable to suppress cell proliferation”. In experiment [2] (K562 cells, 3 μM), the “GLP degradation, in words” value was “did not degrade”. In addition, the “mRNA levels of GLP” value in experiment [7] is “did not significantly alter”.
